This is an account of results in paper PMC3933949 (Bioorganic & medicinal chemistry, 2012).

One assay addresses aromatase. As to conditions: cited from earlier work; for aromatase inhibition of naturally occurring isoflavones (in words): literature background.
Assay [1] has as its target T1, recombinant human aromatase (CYP19) (Homo sapiens, UniProt P11511).
T1 sequence (P11511 1-503): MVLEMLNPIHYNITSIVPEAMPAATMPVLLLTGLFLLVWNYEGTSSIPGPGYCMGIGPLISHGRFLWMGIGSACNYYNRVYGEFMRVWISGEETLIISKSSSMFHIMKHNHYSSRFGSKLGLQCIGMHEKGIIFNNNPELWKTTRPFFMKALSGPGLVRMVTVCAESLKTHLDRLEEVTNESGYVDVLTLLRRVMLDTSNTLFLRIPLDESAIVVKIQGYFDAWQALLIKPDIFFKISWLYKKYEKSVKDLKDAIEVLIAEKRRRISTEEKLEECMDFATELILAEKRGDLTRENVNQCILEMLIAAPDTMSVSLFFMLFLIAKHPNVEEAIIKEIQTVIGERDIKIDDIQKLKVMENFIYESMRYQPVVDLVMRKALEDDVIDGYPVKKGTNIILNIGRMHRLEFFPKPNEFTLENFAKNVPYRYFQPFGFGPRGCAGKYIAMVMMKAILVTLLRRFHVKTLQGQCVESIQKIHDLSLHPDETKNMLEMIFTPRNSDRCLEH
Kind of assay: Fluorescence-based aromatase activity assay. The assay is classed as biochemical. As to conditions: for increase in inhibition potency compared to model compound 1a: ratio of aromatase IC50 values versus 1a; for aromatase inhibition (in words): recombinant human aromatase, fluorescence assay. In outline: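 Baculovirus/insect-cell-expressed human aromatase with P450 reductase; 3-fold serial dilutions from acetonitrile stocks, preincubated 10 min at 37 °C with NADPH-regenerating cofactor mix (pH 7.5). Enzyme/MFC solution (pH 7.4) was added, then 30 min at 37 °C, Tris stop, fluorescence ex 409/em 530 nm. Interfering compounds: DBF substrate, 2 h, NaOH stop.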

Where “and” joins values, the source holds several entries; their conditions need not be identical. Equal values may be shown once.

Turning to `O=C1c2ccccc2OCC1c1ccc(O)c(O)c1` (stereo not shown) [3′,4′-dihydroxyisoflavanone], the IC50 (in general, the concentration at which inhibition is half-maximal) at aromatase (aromatase, isoflavanone compounds, ref 20b) is 200 µM and ≥ 200 µM.

`O=C1c2ccccc2OCC1c1ccc(Oc2ccccc2)cc1` (stereo not shown) [Compound 1h, 3-(4-Phenoxyphenyl)chroman-4-one]: in assay [1], the “increase in inhibition potency compared to model compound 1a” value (“increase in inhibition potency” for short) was 12 fold.

Consider `O=C1c2ccccc2OCC1c1ccc(-c2ccccc2)cc1` (stereo not shown) [Compound 1i, 3-(Biphenyl-4-yl)chroman-4-one], for which the “aromatase inhibition (in words)” value in assay [1] is on record as “no significant inhibition”.

Consider `O=C1c2ccccc2OCC1c1cc2ccccc2c2ccccc12` (stereo not shown) [Compound 1j, 3-(Phenanthren-9-yl)chroman-4-one], for which, in assay [1], the “aromatase inhibition (in words)” value is recorded as “no significant inhibition”.

Consider `COc1cc(OC)cc(C2COc3ccccc3C2=O)c1` (stereo not shown) [Compound 2g, 3-(3,5-Dimethoxyphenyl)chroman-4-one], for which the “increase in inhibition potency” value in assay [1] is recorded as “threefold”.

Consider `O=C1c2ccccc2OCC1c1ccsc1` (stereo not shown) [Compound 3a, 3-(Thiophen-3-yl)chroman-4-one], for which the “aromatase inhibition (in words)” value in assay [1] is “did not exhibit a significant increase in potency”.

For `O=C1c2ccccc2OCC1c1cccnc1` (stereo not shown) [Compound 3b, 3-(Pyridin-3-yl)chroman-4-one], the “increase in inhibition potency” value in assay [1] is “fivefold”.

Regarding `O=C1c2cc(Cl)ccc2OCC1c1ccccc1` (stereo not shown) [Compound 4b, 6-Chloro-3-phenylchroman-4-one], the “aromatase inhibition (in words)” value in assay [1] is listed as “Enhanced inhibitory effects”.

For the compound `CC(C)(C)c1ccc2c(c1)C(=O)C(c1ccccc1)CO2` (stereo not shown) [Compound 4d, 6-tert-Butyl-3-phenylchroman-4-one], in assay [1], the “aromatase inhibition (in words)” value is given as “reduced the binding affinity”.

Consider `O=c1c(-c2ccc(O)cc2)coc2cc(O)ccc12` [daidzein], for which the “aromatase inhibition of naturally occurring isoflavones (in words)” value in the assay with aromatase was “either inactive or weak inhibitors”.

Regarding `O=c1c(-c2ccc(O)cc2)coc2cc(O)cc(O)c12` [genistein], the “aromatase inhibition of naturally occurring isoflavones (in words)” value in the assay with aromatase is “either inactive or weak inhibitors”.

With `COc1cc2c(=O)c(-c3ccc(O)cc3)coc2cc1O` [glycitein], in the assay on aromatase, the “aromatase inhibition of naturally occurring isoflavones (in words)” value was “either inactive or weak inhibitors”.

With `O=c1c(-c2ccccc2)coc2ccccc12` [isoflavone, 3-phenylbenzopyrone], the “aromatase inhibition of scaffold (in words)” value in the assay with aromatase (ref 20b) was “inactive”.
